Measured values taken from ChEMBL document CHEMBL2424651, “Synthesis and antiproliferative activity of new cytotoxic tri- and tetraazabenzo[3,2-a]fluorene-5,6-dione derivatives” (Bioorg Med Chem Lett, 2013).

Assays:
[1] = Cytotoxicity against human KB/HeLa cells after 48 hrs by resazurin dye assay; type: functional, cell-based
Method in brief: (§1)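 Cells were seeded in the supplier-recommended growth medium and grown 24 h at 37 °C/5% CO2, with density set per line to give a linear signal. Compound exposure was 48 h in total. Resazurin (0.2 mg/mL in DPBS) was added for the final 3 h, and fluorescence was read at 590 nm. Data were expressed as % efficacy against non-treated cells and cell-free blanks on each plate. EC50 came from non-linear regression.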

NCI-H460 = test: Cytotoxicity against human NCI-H460 cells after 48 hrs by resazurin dye assay; type: functional, cell-based; conditions: NCI-H460, 48 h; method in brief: as §1
SK-OV-3 [2] = test: Cytotoxicity against human SKOV3 cells after 48 hrs by resazurin dye assay; type: functional, cell-based; conditions: SK-OV-3, 48 h; method in brief: as §1
SK-OV-3 [3] = test: Cytotoxicity against human SKOV3 cells at 31.6 uM after 48 hrs by resazurin dye assay; type: functional; conditions: SK-OV-3, 48 h

Compound	EC50 [1]	EC50 (NCI-H460)	EC50 (SK-OV-3 [2])	inhibition at 31.6 µM (SK-OV-3 [3])
CN(C)CCO/N=C1\C(=O)c2c(nc3ccccn23)-c2cnccc21	6150 nM	2670 nM	2930 nM	–
O=C1/C(=N\OCCO)c2cnccc2-c2nc3ccccn3c21	532 nM	521 nM	2060 nM	–
COc1cccc2c1C(=O)c1c(O)c3c(c(O)c1C2=O)C[C@@](O)(C(=O)CO)C[C@@H]3O[C@H]1C[C@H](N)[C@H](O)[C@H](C)O1 [DOXORUBICIN]	250 nM	40 nM	290 nM	–
CN(C)CCO/N=C1\C(=O)c2c(nc3ccccn23)-c2ccncc21	406 nM	414 nM	931 nM	–
O=C1c2c(O)ccc(O)c2C(=O)c2c(NCCNCCO)ccc(NCCNCCO)c21 [MITOXANTRONE]	420 nM	30 nM	–	–
O=C1C(=O)c2c(nc3ccccn23)-c2cnccc21	917 nM	620 nM	1220 nM	–
O=C1/C(=N\OCCO)c2ccncc2-c2nc3ccccn3c21	4350 nM	3880 nM	14700 nM	–
O=C1C(=O)c2c(nc3ccc(Cl)cn23)-c2ccncc21	394 nM	342 nM	525 nM	–
O=C1C(=O)c2c(nc3ccccn23)-c2ccncc21	244 nM	242 nM	498 nM	–
O=C1C(=O)c2c(nc3ccccn23)-c2ncncc21	145 nM	337 nM	283 nM	–
CN(C)CCN(C)c1cc2c(cn1)C(=O)C(=O)c1c-2nc2ccc(Cl)cn12	2800 nM	2140 nM	–	< 30%
